Fewer inactive variants are shown than the library holds.
B1: tRNA (parent)
chain: CUCUCGGUAGCCAAGUUGGUUUAAGGCGCAAGACUUUAAUUUAUCACUACGAAAUCUUGAGAUCGGGCGUUCGACUCGCCCCCGGGAGAUUUUUUCCUCGAGCAA

Variants of: B1
Test: nonsense suppression (GFP-seq) (ratio to wild type); higher = more function; SUP4oc tRNA, yeast GFP reporter sort-seq
How it was run: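 Yeast were grown in raffinose/galactose medium with 80 mg/L adenine, each strain bearing a genome-integrated ochre-suppressor tRNA variant from a ~3% random-mutation library, a galactose-driven GFP ochre reporter, and RFP. After sorting into GFP/RFP bins, every bin was sequenced on an Illumina platform at phred ≥30. The GFPSEQ value, a measure of nonsense suppression, is the weighted bin median GFP/RFP relative to the unmutated parent tRNA, using each variant's estimated cell share per bin as the weight. Only variants with ≥100 reads and ≥30 cells were included.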

Row | Variant | nonsense suppression
1 | G7U A9C U16C U57C | ≤ 0.026
2 | A9C U21C A62C C77A | ≤ 0.026
3 | A9G A54U U70C | ≤ 0.026
4 | U8A U57C A74C G78U G85U A87U | ≤ 0.026
5 | A9C C75A G88A | ≤ 0.026
6 | A9G A31G | 0.259
7 | G7C C29G A30G G61U U70C G85C | ≤ 0.026
8 | G6A A13G U20G C34A G73A | 0.0802
9 | A9C C34G | ≤ 0.026
10 | C5U G28C A30G A33U | ≤ 0.026
11 | G6U A60G G61A G65C | ≤ 0.026
12 | A9G C68U | 0.153
13 | A9G C72U | 0.0591
14 | A9G C72A | 0.0268
15 | G7U G19U | ≤ 0.026
16 | G6A G10A G19C A54U G73C G88U | ≤ 0.026
17 | G7A A30U | 0.0309
18 | G6A G28C | 0.0666
19 | G7C A14C G61U A74U A87G | ≤ 0.026
20 | A9G C11U | 0.0313
21 | A9G G73U | 0.053
22 | A9G G73A | 0.12
23 | G7A U20G | ≤ 0.026
24 | U8G C29G G84A | ≤ 0.026

Row | Variant | nonsense suppression
25 | A9C A30G | 0.171
26 | A9C A30U | 0.0886
27 | U8A A30G A33G | ≤ 0.026
28 | A9G A74C | 0.0286
29 | A9G U20G C75G | 0.831
30 | G7A A23C C56G | ≤ 0.026
31 | G7A G26U C29A | ≤ 0.026
32 | A9G U16A U55C | 0.188
33 | G7A G28U C34A | ≤ 0.026
34 | G7U C11U C56G | ≤ 0.026
35 | A9G U21C A60U | ≤ 0.026
36 | U8A A54U U76C A87C | ≤ 0.026
37 | A9C A60U | 0.575
38 | A9C A60C | 0.0924
39 | A9C U35A | ≤ 0.026
40 | A9C A31G C68G G86A | ≤ 0.026
41 | A9C C68U G78C | 0.0334
42 | G7U U55C C68U A89C | ≤ 0.026
43 | G6A U8G | ≤ 0.026
44 | U8C A24U U71C | ≤ 0.026
45 | A9C C12U | 0.186
46 | U8G U57C | ≤ 0.026
47 | A9G A33U C34G U71A | ≤ 0.026
48 | A9C U20C C75A | 0.566

Row | Variant | nonsense suppression
49 | U8C A14C C34U | ≤ 0.026
50 | C5U U17C | 0.0495
51 | G6U U17G C83A | 1.15
52 | U8A G25C U70A | ≤ 0.026
53 | A9G A30G G61A | 0.291
54 | A9C U20G G61U C68U | ≤ 0.026
55 | G7U A54U U63C G88U | ≤ 0.026
56 | U8C A54G G59C A62G G84A | ≤ 0.026
57 | A9C U58G G61U | ≤ 0.026
58 | A9G A30G | 0.466
59 | A9G A30U | 0.163
60 | G6A A13U | 0.0458
61 | G6A A13G | ≤ 0.026
62 | U8C U20A | 0.0281
63 | C5U U8A A9C G10C C12U G25U A31G | ≤ 0.026
64 | A9C C68U | 0.765
65 | A9C C75A | 0.938
66 | G7C A33U G73A | ≤ 0.026
67 | G7C U57A | ≤ 0.026
68 | A9C U22A | 0.709
69 | A9C U22G | 0.878
70 | G7U A13G U17A | ≤ 0.026
71 | U8C C12A C68A C72U | ≤ 0.026
72 | A9G C29U C75G | 0.252

Row | Variant | nonsense suppression
73 | G6A A23G G25C U63C C80G | ≤ 0.026
74 | G7C C12A U71G U76C G88A | ≤ 0.026
75 | A9C G61C | 0.791
76 | G6U G7C A33U | ≤ 0.026
77 | U8G G18C G59A | ≤ 0.026
78 | A9G U17C U22C | 0.133
79 | A9C U17G | 0.595
80 | U8A U57C G85U | ≤ 0.026
81 | G7C A14G U22A A24U G85C | ≤ 0.026
82 | G7U G65A U76A | ≤ 0.026
83 | G6U C11U A13U | ≤ 0.026
84 | G6U C82A A87U | ≤ 0.026
85 | G6C A9U G65U G85C | ≤ 0.026
86 | C5U G66U G78A | ≤ 0.026
87 | A9C C34U U58G G78C | ≤ 0.026
88 | G7A U20G C34U A62C | ≤ 0.026
89 | C5U U8C G65A | ≤ 0.026
90 | U8A G10A G65A G85U | ≤ 0.026
91 | G6U U16G G59A G78A | ≤ 0.026
92 | A9G A54C | 0.207
93 | A9G A54U | 0.196
94 | A9G A13G | 0.205
95 | A9G A13C | 0.183
96 | U8G G26A C56U C64G G66U G78U A89U | ≤ 0.026

Row | Variant | nonsense suppression
97 | U8A A13U G19A A62G G67A U71C | ≤ 0.026
98 | U8A G85U | 0.071
99 | A9G U63A | 0.836
100 | A9G U16G | 0.551
101 | A9G U16A | 0.845
102 | A9C G61C G73C | ≤ 0.026
103 | U8C U63A | 0.0619
104 | G7A A13U U58G G86C | ≤ 0.026
105 | A9G C82U | 0.531
106 | G7A A9C A54G | ≤ 0.026
107 | C5U G84A | 1.15
108 | U8G G88A | 0.228
109 | A9G C12A | ≤ 0.026
110 | G6C A14G A60C G65U C79G G86C | ≤ 0.026
111 | C5U G85A | 0.08
112 | C5U G85U | 0.0303
113 | A9G A13U A74C | ≤ 0.026
114 | C5U U63A | 0.0305
115 | G7A U20C C82A G86A G88A A89C | ≤ 0.026
116 | G7A C11U U35A A54C C64U C83G | ≤ 0.026
117 | U8A G61A C72G C81G | ≤ 0.026
118 | G6A G19C G67C A87G | ≤ 0.026
119 | U8A U57C | ≤ 0.026
120 | G7U G32A A33C C83A A89G | ≤ 0.026

Row | Variant | nonsense suppression
121 | G6U U76G | ≤ 0.026
122 | C5U G7U G25A | ≤ 0.026
123 | G6C C12G C72G C75U G85C | ≤ 0.026
124 | U8A G67C U71G | ≤ 0.026
125 | G7C U35G | ≤ 0.026
126 | U8A A24C C79G | ≤ 0.026
127 | U8C A9U A54U | ≤ 0.026
128 | A9G A13C C34G U63A C81G G84A G86U | ≤ 0.026
129 | U8C C81G | ≤ 0.026
130 | A9G A30U U58A | 0.23
131 | U8G C56U | ≤ 0.026
132 | G6C G15A | ≤ 0.026
133 | G6U U70C | ≤ 0.026
134 | A9C A87G | 0.649
135 | U8G A9U C11A G26U | ≤ 0.026
136 | A9G U55C | 0.245
137 | A9G C72G U76G G88U | ≤ 0.026
138 | G7A U20G C34U U57C C64A C79U G88C | ≤ 0.026
139 | C5U G6U G84C | ≤ 0.026
140 | G6A G25C A33G | ≤ 0.026
141 | G7U G28U U71G C72A G86U | ≤ 0.026
142 | A9C C11A C75A | ≤ 0.026
143 | G6U U58G U76C C80G | ≤ 0.026
144 | G7A G61A | ≤ 0.026

Row | Variant | nonsense suppression
145 | G6U U17C G28U U55C G69U G88U | ≤ 0.026
146 | G7A U16G G26C U71G | ≤ 0.026
147 | U8A A30G | 0.0404
148 | U8A A30U | 0.0393
149 | G6U U57A | ≤ 0.026
150 | A9G | 0.45
151 | A9C | 1.05
152 | A9G U21A | 0.36
153 | G7U G32A A60C A74G | ≤ 0.026
154 | A9C A31G | 0.857
155 | G7C G19C G66U G69C | ≤ 0.026
156 | A9C C12U A23C A87U | ≤ 0.026
157 | G6C U20G | ≤ 0.026
158 | G6C U20A | ≤ 0.026
159 | G7C C11G C79A | ≤ 0.026
160 | C5U G28C | 0.0292
161 | A9C A13U A60U | 1.16
162 | A9G U16C G18U | ≤ 0.026
163 | A9C C29U | 0.751
164 | U8A A14U U20A A74C | ≤ 0.026
165 | G6C U57C G65A G67A A74C G78C | ≤ 0.026
166 | G6U U16C U17C G19U | ≤ 0.026
167 | C5U G61A | 0.0314
